“Also recorded” adds a separate entry of the source. Where a name gives a salt, the structure may show the parent alone. Read-outs that look alike come from different tables or passages of the source.
Legend:
Sm.5HTRL [1] = target: T1, Sm.5HTRL (Schistosoma mansoni, UniProt A0A173FEI8); experiment: Sm.5HTRL cAMP luminescence; type: cell-based; details: for Emax: read-out: Sm.5HTRL Emax (normalized to 5-HT)
T1 sequence (A0A173FEI8 1-547): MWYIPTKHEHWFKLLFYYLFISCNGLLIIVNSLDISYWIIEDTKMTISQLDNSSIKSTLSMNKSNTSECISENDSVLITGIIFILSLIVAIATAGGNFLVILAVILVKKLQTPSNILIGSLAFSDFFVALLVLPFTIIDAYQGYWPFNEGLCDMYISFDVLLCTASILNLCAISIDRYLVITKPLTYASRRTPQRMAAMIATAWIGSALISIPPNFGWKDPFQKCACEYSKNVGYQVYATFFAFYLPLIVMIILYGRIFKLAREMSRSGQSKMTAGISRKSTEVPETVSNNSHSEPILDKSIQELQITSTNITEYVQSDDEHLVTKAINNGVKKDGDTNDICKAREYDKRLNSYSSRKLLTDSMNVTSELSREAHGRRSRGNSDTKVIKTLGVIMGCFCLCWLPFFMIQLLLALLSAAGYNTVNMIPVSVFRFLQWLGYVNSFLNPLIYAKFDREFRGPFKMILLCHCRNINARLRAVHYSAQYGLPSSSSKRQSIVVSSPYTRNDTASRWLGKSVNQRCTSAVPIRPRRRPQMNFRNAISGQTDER
How it was run: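 HEK-293 cells stably carrying the GloSensor-22F cAMP reporter and codon-optimised Sm.5HTRL (pcDNA3.1), selected with hygromycin (200 μg/mL) and G418 (400 μg/mL), plated 2.5x10^4 cells/well the day before. Assay buffer was HBSS/HEPES (20 mM, pH 7.4), 0.1% BSA, D-luciferin 1 mg/mL. Cells were equilibrated 1 h at room temperature, then IBMX 200 μM for 30 min. Luminescence was read 45 min after test compound; Emax was taken relative to 5-HT.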

adult S. mansoni [2] = experiment: Adult schistosome mobility assay, agonist; design: species or system Schistosoma mansoni; details: adult male worms ex vivo; for increase in worm movement: 5 min incubation
How it was run: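 Adult worms came from female Swiss Webster mice 49 days after infection with NMRI-strain cercariae. They were washed in RPMI 1640 with HEPES 25 mM, 5% heat-inactivated FBS and pen-strep, then cultured overnight at 37 °C/5% CO2. Males (4–5/well, 3 mL) were exposed to test compound for 5 min. Movement was filmed for 1 min at 4 frames/s and quantified by image analysis; mean ± standard error, ≥3 independent experiments.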

[3] = system: mammalian 5-HT7 receptors; details: cited from earlier work
human 5-HT7 receptor = details: cited from earlier work
Sm.5HTRL [4] = target: T1, Sm.5HTRL; experiment: Sm.5HTRL cAMP luminescence; type: cell-based; details: for antagonist activity at Sm.5HTRL (in words): inhibition of 5-HT response, test compound up to 50 μM
How it was run: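 Sm.5HTRL/GloSensor-22F stable HEK-293 cells, 2.5x10^4/well, in HBSS/HEPES (20 mM, pH 7.4), 0.1% BSA, 1 mg/mL D-luciferin. After 1 h at room temperature, IBMX 200 μM was added for 30 min. Test compound was added and read 45 min, then 500 nM serotonin was added and luminescence read another 45 min. IC50 came from concentration-inhibition curves; Ki was estimated by Cheng-Prusoff.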

Sm.5HTRL [5] = target: T1, Sm.5HTRL; details: ref Chan et al., cited from earlier work
adult S. mansoni [6] = details: previous work; ref Chan et al., 2016c; cited from earlier work
adult S. mansoni [7] = experiment: Adult schistosome mobility assay, antagonist; design: species or system Schistosoma mansoni; details: for inhibition of 5-HT evoked movement (in words): concentrations as high as 50 μM, serotonin 200 μM; for concentration inhibiting 5-HT evoked movement: 1 h incubation, then serotonin 200 μM
How it was run: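 Adult worms were recovered 49 days after cercarial infection of female Swiss Webster mice (NMRI strain parasite). They were kept overnight at 37 °C/5% CO2 in RPMI 1640 with HEPES 25 mM, 5% heat-inactivated FBS and pen-strep. Males (4–5/well) were incubated 1 h in test compound, then serotonin 200 μM was added. One-minute videos at 4 frames/s were analysed for movement; mean ± standard error, ≥3 independent experiments.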

[8] = system: HEK-293 cells expressing the GloSensor-22F reporter alone; experiment: Counter-screen on parental GloSensor-22F cell line lacking Sm.5HTRL; type: cell-based; details: agonists at 10 μM
How it was run: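 Counter-screen used HEK-293 cells stably expressing the GloSensor-22F cAMP reporter without Sm.5HTRL, plated 2.5x10^4 cells/well the day before. Assay buffer was HBSS/HEPES (20 mM, pH 7.4), 0.1% BSA, 1 mg/mL D-luciferin. Cells were equilibrated 1 h at room temperature, then IBMX 200 μM added for 30 min. Test compound was added and luminescence read for 45 min.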

Sm.5HTRL [9] = target: T1, Sm.5HTRL; details: ref Chan et al., 2018; cited from earlier work
[10] = ref Bard et al., 1993, Shen et al.
[11] = pKi, estimated using the Cheng-Prusoff equation, inhibition of 500 nM 5-HT

In the case of NCCc1c[nH]c2ccc(Br)cc12 [5-Bromotryptamine], the “agonist activity at Sm.5HTRL (in words)” value (Sm.5HTRL [1]) is reported as “partial agonist activity”.
For NCCc1c[nH]c2ccc(C(N)=O)cc12 [5-Carboxamidotryptamine], the “agonist activity at Sm.5HTRL (in words)” value (Sm.5HTRL [1]; listed as 5-CT) is given as “inactive”, the “effect on worm movement (in words)” value (adult S. mansoni [2]) is given as “did not stimulate movement” and the “activity at mammalian 5-HT7 receptors (in words)” value [3, 10] is given as “potent full agonists”. For the same molecule, the “activity at human 5-HT7 receptor (in words)” value (human 5-HT7 receptor; ref Plassat et al., 1993) was “full agonists”.
With C=CCN(CC=C)CCc1c[nH]c2ccc(OC)cc12 [5-MeO-DALT, N,N-diallyl-5-methoxytryptamine] the “agonist activity at Sm.5HTRL (in words)” value (Sm.5HTRL [1]) was “inactive”.
In the case of COc1ccc2[nH]cc(CCN(C)C)c2c1 [5-MeO-DMT, 5-methoxy-N,N-dimethyltryptamine], the “agonist activity at Sm.5HTRL (in words)” value (Sm.5HTRL [1]) is reported as “inactive”.
In the case of COc1ccc2[nH]cc(CCN)c2c1 [5-methoxytryptamine], the “agonist activity at Sm.5HTRL (in words)” value (Sm.5HTRL [1]; listed as 5-MeOT) is reported as “inactive; also recorded: did not potently activate”, the “effect on worm movement (in words)” value (adult S. mansoni [2]) is reported as “stimulated movement” and the “effect on worm movement (in words)” value (adult S. mansoni [2]; listed as 5-MeOT) is reported as “potently stimulated movement”. The “activity at mammalian 5-HT7 receptors (in words)” value [3, 10] was “potent full agonists” and the “activity at human 5-HT7 receptor (in words)” value (human 5-HT7 receptor; ref Plassat et al., 1993) was “full agonists”.
In the case of Cc1ccc2[nH]cc(CCN)c2c1 [5-methyltryptamine], the “agonist activity at Sm.5HTRL (in words)” value (Sm.5HTRL [1]) is reported as “partial agonist activity” and the “effect on worm movement (in words)” value (adult S. mansoni [2]) is reported as “stimulated movement, but only at high concentrations in the hundreds of micromolar”.
With CCCN1CCc2cccc3c2[C@H]1Cc1ccc2c(c1-3)OCO2 [(-)-MDO-NPA hydrochloride] the Ki (Sm.5HTRL [4]; [11]) was 100 nM.
In the case of COc1cc2c(cc1O)C[C@H]1c3c(cc(O)c(OC)c3-2)CCN1C [Boldine], the “antagonist activity at Sm.5HTRL (in words)” value (shortened to “antagonist activity”) (Sm.5HTRL [4]) is listed as “potent antagonists” and the “activity at Sm.5HTRL (in words)” value (Sm.5HTRL [5]; 2016a) is listed as “Sm.5HTRL antagonists”.
In the case of CN(C)CCc1c[nH]c2ccc(O)cc12 [Bufotenine], the EC50 (Sm.5HTRL [1]) is reported as 2400 ± 200 nM and the Emax (Sm.5HTRL [1]) is reported as 99 ± 34%.
For COc1ccc2c(c1OC)CN1CCc3cc4c(cc3[C@@H]1C2)OCO4 [Canadine], the “antagonist activity” value (Sm.5HTRL [4]) was “loss of activity; also recorded: inactive”.
For COc1cc2c(cc1OC)C1Cc3ccc(OC)c(OC)c3CN1CC2 (centres unmarked) [D,L Rotundine], the Ki (Sm.5HTRL [4]) is listed as 63.1 nM, the “activity at Sm.5HTRL (in words)” value (Sm.5HTRL [5]; 2016c, listed as D/L-rotundine) is listed as “antagonist” and the “activity at Sm.5HTRL (in words)” value (Sm.5HTRL [5]; 2016c, listed as rotundine) is listed as “potent antagonists”. The “effect on movement of adult worms (in words)” value (adult S. mansoni [6]) was “inhibited movement of adult worms”.
In the case of COc1cc2c(cc1OC)[C@H]1Cc3ccc(OC)c(OC)c3CN1CC2 [D-Rotundine], the “antagonist activity” value (Sm.5HTRL [4]) is reported as “inactive” and the “inhibition of 5-HT evoked movement (in words)” value (adult S. mansoni [7]) is reported as “no inhibition”.
For COc1cc2c(cc1OC)-c1c(OC)c(OC)cc3c1[C@H](C2)N(C)CC3 [D-glaucine], the “antagonist activity” value (Sm.5HTRL [4]) is given as “potent antagonists”, the Ki (Sm.5HTRL [4]; [11]) is given as 158 nM and the “activity at Sm.5HTRL (in words)” value (Sm.5HTRL [5]; 2016a) is given as “Sm.5HTRL antagonists”.
For CN(C)CCc1c[nH]c2ccccc12 [DMT, N,N-Dimethyltryptamine], the “agonist activity at Sm.5HTRL (in words)” value (Sm.5HTRL [1]) was “inactive” and the “effect on worm movement (in words)” value (adult S. mansoni [2]) was “no effect on worm movement”.
With COc1cc2cc3c4c(cc(OC)c(OC)c4c2cc1OC)CCN3C [Dehydroglaucine] the “antagonist activity” value (Sm.5HTRL [4]) was “inactive”.
In the case of COc1cc2c3c(c1OC)-c1ccccc1C[C@H]3N(C)CC2 [L-Nuciferine], the “antagonist activity” value (Sm.5HTRL [4]) is given as “potent antagonists”, the Ki (Sm.5HTRL [4]; [11]) is given as 79.4 nM and the “activity at Sm.5HTRL (in words)” value (Sm.5HTRL [5]; 2016a) is given as “potent antagonists; also recorded: Sm.5HTRL antagonists”.
For COc1cc2c(cc1OC)[C@@H]1Cc3ccc(OC)c(OC)c3CN1CC2 [L-Rotundine], the “antagonist activity” value (Sm.5HTRL [4]) was “active” and the “concentration inhibiting 5-HT evoked movement” value (adult S. mansoni [7]) was at least 1 µM.
In the case of COc1ccc(CC2c3cc(OC)c(OC)cc3CCN2C)cc1OC (centres unmarked) [Laudanosine], the “antagonist activity” value (Sm.5HTRL [4]) is reported as “None of these showed any inhibition”.
With CNCCc1c[nH]c2ccccc12 [N-Methyltryptamine] the “agonist activity at Sm.5HTRL (in words)” value (Sm.5HTRL [1]) was “inactive”.
For CNCCc1c[nH]c2ccc(O)cc12 [N-methylserotonin], the EC50 (Sm.5HTRL [1]) was 154 ± 11 nM, the Emax (Sm.5HTRL [1]) was 113 ± 28% and the “effect on worm movement (in words)” value (adult S. mansoni [2]) was “full agonist”. For the same molecule, the “increase in worm movement” value (adult S. mansoni [2]) was 252 ± 9% and the “activity at mammalian 5-HT7 receptors (in words)” value ([3]; ref Powell et al., 2008) was “full agonist”.
For COc1cc2c(cc1OC)-c1cc3ccc(OC)c(OC)c3c[n+]1CC2 [Palmatine], the “antagonist activity” value (Sm.5HTRL [4]) was “inactive” and the “inhibition of 5-HT evoked movement (in words)” value (adult S. mansoni [7]) was “no inhibition”.
With COc1ccc(C(=O)c2nccc3cc(OC)c(OC)cc23)cc1OC [Papaveraldine] the “antagonist activity” value (Sm.5HTRL [4]) was “None of these showed any inhibition”.
In the case of COc1ccc(Cc2nccc3cc(OC)c(OC)cc23)cc1OC [Papaverine], the “antagonist activity” value (Sm.5HTRL [4]) is reported as “None of these showed any inhibition”.
For CC1CCN(CC[C@H]2CCCN2S(=O)(=O)c2cccc(O)c2)CC1 [SB-269970], the “activity at Sm.5HTRL (in words)” value (Sm.5HTRL [5]; 2016c) is given as “inactive”.
In the case of NCCc1c[nH]c2ccc(O)cc12 [Serotonin], the EC50 (Sm.5HTRL [1]) is reported as 94 ± 18 nM, the “increase in worm movement” value (adult S. mansoni [2]) is reported as 224 ± 17% and the “activity in cells expressing the GloSensor-22F reporter alone (in words)” value [8] is reported as “not observed”.
In the case of c1cc2c(c3c1CC1c4cc5c(cc4CCN1C3)OCO5)OCO2 (centres unmarked) [Tetrahydrocoptisine], the “antagonist activity” value (Sm.5HTRL [4]) is reported as “loss of activity” and the “antagonist activity” value (Sm.5HTRL [4]; listed as tetrahydrocopsitine) is reported as “inactive”.
In the case of NCCc1c[nH]c2ccccc12 [Tryptamine], the “agonist activity at Sm.5HTRL (in words)” value (Sm.5HTRL [1]) is reported as “negligible activity”.
With COc1cc2c3c(c1O)-c1ccccc1CC3N(C)CC2 (centres unmarked) [compound 785177] the “concentration inhibiting 5-HT evoked movement” value (adult S. mansoni [7]) was 1 to 10 µM.
With COc1cc2c(cc1OC)CN1CCc3cc(OC)c(OC)cc3[C@@H]1C2 [d-Xylopinine] the “antagonist activity” value (Sm.5HTRL [4]) was “decreased potency” and the “times less potent than rotundine at Sm.5HTRL” value (Sm.5HTRL [4]; relative to rotundine) was about 10.
In the case of COc1cc2c3c(cc4ccccc4c3c1OC)N(C)CC2 [dehydronuciferine], the “antagonist activity” value (Sm.5HTRL [4]) is reported as “inactive”.
For CN1C[C@H](C(=O)N[C@]2(C)O[C@@]3(O)[C@@H]4CCCN4C(=O)[C@H](Cc4ccccc4)N3C2=O)C=C2c3cccc4[nH]cc(c34)C[C@H]21 [ergotamine], the “activity at Sm.5HTRL (in words)” value (Sm.5HTRL [9]) is listed as “full agonist” and the “activity at human 5-HT7 receptor (in words)” value (human 5-HT7 receptor; ref Wacker et al., 2013) is listed as “potent antagonist”.
For COc1cc2c3c(c1OC)-c1cc4c(cc1CC3N(C)CC2)OCO4 (centres unmarked) [nantenine], the “antagonist activity” value (Sm.5HTRL [4]) was “potent antagonists”.
